One series relates to TrxR in T. vaginalis. The note with it: read-out: IC50, TrxR inhibition; cited from earlier work.
A further series has as its system HeLa cells. Put plainly: Cytotoxicity assay in human HeLa cells. It is filed as cell-based. The note with it: for human cytotoxicity: HeLa cells, 48 h, described in words (Fig. 2-4).
Series [1] deals with T. vaginalis strains (four MzS, four MzR). Description: Drug susceptibility of Mz-sensitive and Mz-resistant T. vaginalis lines. It is filed as cell-based, Trichomonas vaginalis. The note with it: for activity against Mz-resistant T. vaginalis lines: four Mz-resistant clinical isolates. The method, boiled down: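 Trophozoites were cultured at 37 °C in TYM Diamond's medium with 180 μM ferrous ammonium sulphate. Compound stocks were diluted in PBS to 75 μM, then serially diluted 1:3. Plates held 5 × 10^3 trophozoites/well and were incubated 24 h at 37 °C anaerobically. ATP luminescence (BacTiter-Glo) read growth and viability, and curves gave EC50. Replicates: n≥3, mean + SEM. MzS versus MzR groups were compared by unpaired t-test.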

The test system of another series is T. foetus. Description: In vitro activity against T. foetus. It is filed as cell-based. The note with it: compared with T. vaginalis F1623.
In series [2] the test system is T. vaginalis F1623. The note with it: previously discovered; cited from earlier work.
Series [3] has as its system sensitive T. vaginalis strain. Description: Synergy of gold. The note with it: 24 h. The format is cell-based, Trichomonas vaginalis.
In series [4] the test system is T. vaginalis F1623. Put plainly: T. vaginalis 24 h growth and survival assay. The format is cell-based, Trichomonas vaginalis. The note with it: for trichomonacidal activity: T. vaginalis F1623, 24 h, described in words (Fig. 2-4); for reduced trichomonacidal activity compared to the chloride counterparts: bromide and iodide vs chloride complexes (4, 10).
In the next series the test system is T. foetus D1. Description: Murine vaginal trichomonad infection model. It is filed as in vivo, BALB/cJ mice. The note with it: 4 days after infection, Wright-Giemsa stain.
The conditions of series [5]: intravaginal administration compared to a single oral dose; cited from earlier work.
[6] abbreviates: tributyl vs triethyl phosphine compound.

Entries after “also recorded” stand apart in the source; their conditions may differ.

In the case of `CC(=O)OC[C@H]1O[C@@H]([S-])[C@H](OC(C)=O)[C@@H](OC(C)=O)[C@@H]1OC(C)=O.CCP(CC)CC.[Au+]` [AF, reference compound], the concentration for half-maximal inhibition (IC50) in the series on TrxR in T. vaginalis was ~100 nM. Also, in the series on HeLa cells, the human cytotoxicity result is “slightly more toxic against human cells than the parasite”. The “activity against Mz-resistant T. vaginalis lines” value in series [1] is listed as “sensitive”. The “activity against T. foetus in vitro” value with T. foetus is “as active against T. foetus in vitro as they were against T. vaginalis”. Also, in the series with T. vaginalis F1623 [2], the “activity against T. vaginalis / trichomonads” value is recorded as “low μM range”. Besides, the “interference or synergy with the activity of Mz” value in [3] is given as “neither compound 4 nor AF interfered or synergized”.
`OCC1OC([S-])C(O)C(O)C1O.[Au+]` (stereo not drawn) [ATG, 3,4,5-trihydroxy-6-(hydroxymethyl)oxane-2-thiolate gold (I), reference compound]: the trichomonacidal activity result in the series with T. vaginalis F1623 [4] is “barely showed activity”.
Still for that read-out and setting: then `O.O=C([O-])CC([S-])C(=O)[O-].[Au+].[Na+].[Na+]` (stereo not drawn) [ATM, (1,2-Dicarboxyethylthio) disodium salt hydrate gold(I), reference compound], with “barely showed activity”.
In the case of `CC[P+](CC)(CC)[Au-][S]C(CC(=O)O)C(=O)O` (stereo not drawn) [Compound 2, S-Triethylphosphine gold(I) thiomalic acid], the trichomonacidal activity entry in the series with T. vaginalis F1623 [4] is on record as “improved trichomonacidal activity similar to AF”. Also, the human cytotoxicity result with HeLa cells is given as “toxic in human cells”.
The corresponding values for `CC[P](CC)(CC)[Au][c]1n(-c2c(C)cc(C)cc2C)cc[n+]1-c1c(C)cc(C)cc1C.[Cl-]` [Compound 3, [Triethylphosphine-(bis(2,4,6-trimethylphenyl)imidazol-2-ylidene)]gold(I) chloride] are “did not enhance trichomonacidal activity” and “strongly increased human cytotoxicity”.
Take `CCP(CC)CC.[Au+].[Cl-]` [Compound 4, (Tri-n-ethylphosphine)gold(I) chloride]: the trichomonacidal activity result with T. vaginalis F1623 [4] was “slightly increased activity against T. vaginalis; also recorded: low μM range”. Besides, the human cytotoxicity entry with HeLa cells was “markedly reduced human cytotoxicity; also recorded: decreased human cytotoxicity”. Besides, in [1], the “activity against Mz-resistant T. vaginalis lines” value is “sensitive”. Further, in the series with T. foetus D1, the “histological analysis of vaginal tract” value was “disappearance of T. foetus trophozoites from the vaginal lumen”. Further, the “activity against T. foetus in vitro” value with T. foetus is recorded as “as active against T. foetus in vitro as they were against T. vaginalis”. Moreover, the “interference or synergy with the activity of Mz” value in [3] was “neither compound 4 nor AF interfered or synergized”.
Take `C[P+](C)(C)[Au-][Cl]` [Compound 10, (Tri-n-methylphosphine)gold(I) chloride]: in the series with T. vaginalis F1623 [4], the trichomonacidal activity result is “low μM range”. In addition, the human cytotoxicity result in the series on HeLa cells is given as “decreased human cytotoxicity”. Also, the “activity against Mz-resistant T. vaginalis lines” value in [1] is recorded as “sensitive”. The “activity against T. foetus in vitro” value in the series on T. foetus is “as active against T. foetus in vitro as they were against T. vaginalis”.
In the case of `C[P+](C)(C)[Au-][P+](C)(C)C.[Cl-]` [Compound 13, Bis(trimethylphosphine)gold(I) chloride], the trichomonacidal activity result with T. vaginalis F1623 [4] is reported as “as or moderately more active”. Further, the human cytotoxicity result in the series with HeLa cells was “as or moderately more active”.
As for `CCC[P+](CCC)(CCC)[Au-][P+](CCC)(CCC)CCC.[Cl-]` [Compound 15, Bis(tri-n-propylphosphine)gold(I) chloride], the trichomonacidal activity result in the series with T. vaginalis F1623 [4] is on record as “as or moderately more active”. In the series on HeLa cells, the human cytotoxicity entry is “as or moderately more active”.
Regarding `CC(C)[P+]([Au-][P+](C(C)C)(C(C)C)C(C)C)(C(C)C)C(C)C.[Cl-]` [Compound 16, Bis(triisopropylphosphine)gold(I) chloride], the trichomonacidal activity entry with T. vaginalis F1623 [4] was “as or moderately more active”. In addition, the human cytotoxicity result with HeLa cells is reported as “as or moderately more active”.
Regarding `CC(C)(C)[PH+](C(C)(C)C)C(C)(C)C.[Cl][Au]` [Compound 17, (Tri-tert-butylphosphine)gold(I) chloride], the trichomonacidal activity entry with T. vaginalis F1623 [4] is “inactive”. Moreover, the human cytotoxicity result with HeLa cells is “inactive”.
As to `Cc1ncc([N+](=O)[O-])n1CCO` [Mz, metronidazole, reference compound], the “decrease in systemic exposure” value in series [5] is reported as 96–98%. In [1] (four Mz-resistant lines compared to four susceptible lines), the “loss in Mz susceptibility” value is recorded as 20- to 100 fold.
In the case of “(1-Thio-β-D-glucopyranosato) (triethylphosphine) gold(I) [Compound 1]”, the trichomonacidal activity entry with T. vaginalis F1623 [4] is “improved trichomonacidal activity similar to AF”. For the same molecule, in the series with HeLa cells, the human cytotoxicity entry was “toxic in human cells”.
Consider “(2,3,4,6-Tetra-O-acetyl-1-thio-β-D-galacotopyranosato)(butylphosphine) gold(I) [Compound 5]”, for which, in the series on T. vaginalis F1623 [4] (setting [6]), the “lower activity against T. vaginalis than triethyl partner” value is recorded as ~ 10 fold. Further, in the series with HeLa cells (setting [6]), the “lower activity against human cells than triethyl partner” value is listed as ~ 10 fold.
Take “(Tri-n-butylphosphine)gold(I) chloride [Compound 9]”: in the series on T. vaginalis F1623 [4], the trichomonacidal activity entry was “abolished all activity; also recorded: inactive”. The human cytotoxicity entry in the series with HeLa cells is “abolished all activity; also recorded: inactive”.
As to “(Tri-n-propylphosphine)gold(I) chloride [Compound 11]”, the trichomonacidal activity result with T. vaginalis F1623 [4] is recorded as “low μM range”. Besides, the human cytotoxicity entry in the series on HeLa cells is on record as “decreased human cytotoxicity”.
Regarding “(Triethylphosphine)gold(I) bromide [Compound 24]”, the “reduced trichomonacidal activity compared to the chloride counterparts” value in the series with T. vaginalis F1623 [4] is 5- to 10 fold.
The same measure, in the same setting: for “(Triethylphosphine)gold(I) iodide [Compound 26]” the value was 5- to 10 fold.
Take “(Triisopropylphosphine)gold(I) chloride [Compound 12]”: the trichomonacidal activity entry in the series on T. vaginalis F1623 [4] is on record as “low μM range”. Further, the human cytotoxicity result in the series with HeLa cells is recorded as “decreased human cytotoxicity”.
“(Trimethylphosphine)gold(I) bromide [Compound 23]”: the “reduced trichomonacidal activity compared to the chloride counterparts” value with T. vaginalis F1623 [4] is reported as 5- to 10 fold.
The same measure, in the same setting: for “(Trimethylphosphine)gold(I) iodide [Compound 25]” the value was 5- to 10 fold.
Consider “Bis(triethylphosphine)gold(I) chloride [Compound 14]”, for which the trichomonacidal activity result in the series with T. vaginalis F1623 [4] is recorded as “as or moderately more active”. Besides, the human cytotoxicity entry in the series with HeLa cells is given as “as or moderately more active”.

A word on the IC50: it is the point on the concentration scale where inhibition reaches its midpoint.

Source of the values: publication PMC9309012 (Journal of medicinal chemistry, 2021).
